Source: paper PMC7686291 (Psychopharmacology, 2020)
Where a name gives a salt, the structure may show the parent alone.

Key:
[1] = target: dopamine transporters (DAT) (Rattus norvegicus, UniProt P23977); experiment: Transporter release assay, [3H]MPP+ via DAT, rat brain synaptosomes; format: biochemical; conditions: for Emax: read-out: DAT release %Emax; for Times more potent than MDA at DAT release / Times more potent than MDMA at DAT release: ratio of EC50 values, synaptosomes; for DAT release %Emax: % of maximal release defined with 10 μM tyramine
Chain of dopamine transporters (DAT) (P23977 whole entry): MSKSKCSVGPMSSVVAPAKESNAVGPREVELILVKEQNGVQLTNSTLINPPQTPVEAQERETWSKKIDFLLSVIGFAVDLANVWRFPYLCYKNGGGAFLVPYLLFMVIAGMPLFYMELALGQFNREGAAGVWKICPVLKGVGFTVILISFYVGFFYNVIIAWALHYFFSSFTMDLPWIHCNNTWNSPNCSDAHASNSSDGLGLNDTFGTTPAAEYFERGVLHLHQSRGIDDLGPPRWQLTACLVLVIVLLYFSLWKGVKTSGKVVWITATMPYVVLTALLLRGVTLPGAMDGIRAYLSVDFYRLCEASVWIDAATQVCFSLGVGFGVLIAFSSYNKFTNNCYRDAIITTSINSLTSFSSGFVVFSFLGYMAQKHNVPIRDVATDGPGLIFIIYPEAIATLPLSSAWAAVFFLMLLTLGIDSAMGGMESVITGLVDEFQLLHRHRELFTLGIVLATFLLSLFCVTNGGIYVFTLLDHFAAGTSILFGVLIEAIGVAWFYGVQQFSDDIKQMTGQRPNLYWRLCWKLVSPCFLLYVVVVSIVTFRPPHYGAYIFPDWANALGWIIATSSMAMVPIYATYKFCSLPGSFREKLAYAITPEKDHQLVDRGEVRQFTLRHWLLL
Method in brief: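 Striatal synaptosomes from male Sprague-Dawley rats, prepared in 10% sucrose containing 1 μM reserpine; no unlabeled blockers added. Loaded 1 h to steady state with 9 nM [3H]MPP+ in Krebs-phosphate buffer; test compound at various concentrations added for 30 min. Ended by rapid vacuum filtration and scintillation counting of filter-bound radioactivity. EC50 by non-linear regression; efficacy relative to maximal release by 10 μM tyramine.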

[2] = target: norepinephrine transporters (NET) (Rattus norvegicus, UniProt Q63380); experiment: Transporter release assay, [3H]MPP+ via NET, rat brain synaptosomes; format: biochemical; conditions: for Emax: read-out: NET release %Emax; for Times more potent than MDA at NET release / Times more potent than MDMA at NET release: ratio of EC50 values, synaptosomes; for NET release %Emax: % of maximal release defined with 10 μM tyramine
Chain of norepinephrine transporters (NET) (Q63380 1-617): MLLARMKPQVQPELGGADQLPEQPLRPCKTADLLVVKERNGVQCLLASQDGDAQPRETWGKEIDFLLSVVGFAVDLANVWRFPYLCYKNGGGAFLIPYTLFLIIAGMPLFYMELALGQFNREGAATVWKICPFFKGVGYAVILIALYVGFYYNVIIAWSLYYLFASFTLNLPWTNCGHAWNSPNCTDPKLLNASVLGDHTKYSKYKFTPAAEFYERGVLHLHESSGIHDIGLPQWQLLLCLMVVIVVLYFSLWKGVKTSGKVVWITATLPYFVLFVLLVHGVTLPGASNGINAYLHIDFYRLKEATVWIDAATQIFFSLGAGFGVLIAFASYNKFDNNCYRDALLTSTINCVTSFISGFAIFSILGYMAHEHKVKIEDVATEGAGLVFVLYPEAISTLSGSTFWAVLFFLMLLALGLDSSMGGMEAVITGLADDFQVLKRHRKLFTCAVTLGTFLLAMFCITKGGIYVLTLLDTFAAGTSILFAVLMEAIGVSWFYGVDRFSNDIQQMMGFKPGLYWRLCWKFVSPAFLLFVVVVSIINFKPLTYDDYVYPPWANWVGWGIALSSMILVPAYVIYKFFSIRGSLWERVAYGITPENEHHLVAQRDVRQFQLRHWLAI
Method in brief: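 Male Sprague-Dawley rat whole brain minus striatum and cerebellum gave synaptosomes in 10% sucrose with 1 μM reserpine, 100 nM GBR12935 and citalopram. After 1 h preloading with 9 nM [3H]MPP+ in Krebs-phosphate buffer, incubated 30 min with varied test compound concentrations. Filtration, then scintillation counting of retained radioactivity. EC50 from non-linear regression; efficacy as % of 10 μM tyramine release.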

[3] = target: serotonin transporters (SERT) (Rattus norvegicus, UniProt P31652); experiment: Transporter release assay, [3H]5-HT via SERT, rat brain synaptosomes; format: biochemical; conditions: for Emax: read-out: SERT release %Emax; for SERT release %Emax: % of maximal release defined with 100 μM tyramine
Chain of serotonin transporters (SERT) (P31652 whole entry): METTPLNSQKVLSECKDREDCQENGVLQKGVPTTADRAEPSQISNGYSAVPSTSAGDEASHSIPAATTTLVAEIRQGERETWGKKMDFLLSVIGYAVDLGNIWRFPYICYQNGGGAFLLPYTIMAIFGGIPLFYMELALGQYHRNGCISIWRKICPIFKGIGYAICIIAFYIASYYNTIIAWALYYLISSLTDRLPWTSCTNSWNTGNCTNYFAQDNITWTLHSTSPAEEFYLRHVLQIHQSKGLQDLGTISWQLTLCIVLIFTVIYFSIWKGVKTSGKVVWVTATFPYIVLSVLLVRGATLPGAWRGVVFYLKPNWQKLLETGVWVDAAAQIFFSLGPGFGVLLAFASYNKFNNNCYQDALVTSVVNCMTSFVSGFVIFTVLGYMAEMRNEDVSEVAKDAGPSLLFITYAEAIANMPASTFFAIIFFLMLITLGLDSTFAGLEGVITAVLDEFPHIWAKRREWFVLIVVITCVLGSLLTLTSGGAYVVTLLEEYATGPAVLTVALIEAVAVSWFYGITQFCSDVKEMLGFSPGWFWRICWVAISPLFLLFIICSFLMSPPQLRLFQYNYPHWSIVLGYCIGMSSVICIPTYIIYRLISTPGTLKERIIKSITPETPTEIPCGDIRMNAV
Method in brief: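 Synaptosomes from whole brain minus striatum and cerebellum of male Sprague-Dawley rats, made in 10% sucrose with 1 μM reserpine plus 100 nM GBR12935 and nomifensine. Preloaded 1 h to steady state with 5 nM [3H]5-HT in Krebs-phosphate buffer, then incubated 5 min with test compound at various concentrations. Stopped by vacuum filtration; retained label counted by scintillation. EC50 from non-linear regression; efficacy as % of release by 100 μM tyramine.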

[4] = system: extracellular 5-HT in nucleus accumbens; experiment: In vivo microdialysis in nucleus accumbens, dialysate 5-HT; set-up: species or system rat; conditions: male rats
Method in brief: (§1)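 Male Sprague-Dawley rats (300–400 g) were fitted with a jugular catheter and a nucleus accumbens guide cannula under pentobarbital (60 mg/kg i.p.), with ≥1 week recovery. Probes (2×0.5 mm) were perfused with Ringers' at 0.6 μL/min overnight. 20-min dialysates were assayed by microbore HPLC-ECD. After three stable baselines: i.v. dose at time zero, threefold higher dose at 60 min. Saline 1 mL/kg controls; n = 7/group; % baseline; dose × time ANOVA, Bonferroni.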

[5] = system: conscious male rats; experiment: Horizontal ambulation; format: in vivo, rat; conditions: for Duration of behavioral activation (forward ambulation) post-injection: i.v.
Method in brief: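 Conscious, tethered male Sprague-Dawley rats (300–400 g) with jugular catheters were placed overnight in photobeam arenas during accumbens microdialysis. Horizontal-plane movement was counted in 20-min bins over 120 min. Two i.v. injections: first dose at time zero, threefold higher dose 60 min later. Saline (1 mL/kg) controls; n = 7/group. Data normalized to three preinjection bins; dose × time ANOVA versus saline with Bonferroni tests.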

[6] = system: human transporters (DAT, SERT); conditions: cited from earlier work; for DAT/SERT ratio in transfected cells: ref Luethi et al. 2019; for DAT/SERT ratio from uptake inhibition potencies: transfected HEK cells, human transporters, ref Rickli et al. 2015
[7] = system: extracellular dopamine in nucleus accumbens; experiment: In vivo microdialysis in nucleus accumbens, dialysate dopamine; set-up: species or system rat; conditions: male rats; for Peak increase of dialysate dopamine above baseline: 1.0 mg/kg i.v. given 60 min after 0.3 mg/kg
Method in brief: as §1

[8] = system: dialysate dopamine in corpus striatum; conditions: oral 0.08 mmol/kg (~17 mg/kg), male CD-1 mice, ref Fuwa et al. 2016; cited from earlier work
[9] = system: dialysate 5-HT in corpus striatum; conditions: ref Fuwa et al. 2016, cited from earlier work
[10] = system: mice; conditions: ref Dolan et al. (2017), cited from earlier work
[11] = system: rats; conditions: rats trained with MDMA 1.5 mg/kg i.p., ref Dolan et al. (2017), cited from earlier work
[12] = 3 mg/kg i.v. given 60 min after 1 mg/kg
[13] = ratio of EC50 values, synaptosomes
[14] = 1.0 mg/kg i.v. given 60 min after 0.3 mg/kg

Structure (SMILES)	EC50 [1] [nM]	Emax [1] [%]	EC50 [2] [nM]	Emax [2] [%]	EC50 [3] [nM]	Emax [3] [%]	Duration of behavioral activation (forward ambulation) post-injection [5]	DAT/SERT ratio in transfected cells [6]	Times more potent than MDA at DAT release [1] [fold]	Times more potent than MDA at NET release [2]	Times more potent than MDA at SERT release [3, 13] [fold]	Peak increase of dialysate dopamine above baseline [7] [fold]	Peak effect on dialysate 5-HT above baseline [4, 14] [fold]	Peak effect on ambulation above baseline [5, 14] [fold]	DAT/SERT ratio from uptake inhibition potencies [6]	DAT release %Emax [1] [%]	Times more potent than MDMA at DAT release [1]	NET release %Emax [2] [%]	Times more potent than MDMA at NET release [2] [times]	SERT release %Emax [3] [%]	further results
CC(N)Cc1ccc2c(c1)OCO2 (racemic) [MDA, (±)-3,4-Methylenedioxyamphetamine HCl, reference compound]	106 ± 7	104	47 ± 7	91	162 ± 28	109	at least 2 h	0.25	–	–	–	–	–	–	–	–	–	–	–	–	Peak effect on dialysate 5-HT above baseline ([4]; 1 mg/kg i.v., first dose): 4.6 fold; Peak effect on dialysate 5-HT above baseline [4, 12]: 11.2 fold; Fold less potent than 5-APB and 6-APB at increasing dialysate 5-HT ([4]; in vivo microdialysis, i.v.): 3 fold; Effect on locomotion vs saline (post hoc analysis) ([5]; 1 mg/kg i.v., first dose): did not significantly increase locomotion; Peak effect on ambulation above baseline [5, 12]: 30 fold; Ambulation above baseline at the 120 min point ([5]; 60 min after 3 mg/kg i.v.): about 18 fold
CNC(C)Cc1ccc2c(c1)OCO2 (racemic) [MDMA, (±)-3,4-methylenedioxymethamphetamine HCl, reference compound]	120 ± 8	101	90 ± 13	99	85 ± 16	104	–	0.12	–	–	–	–	–	–	–	–	–	–	–	–	–
CC(N)Cc1ccc2occc2c1 (stereo not shown) [5-APB, 1-(1-Benzofuran-5-yl)propan-2-amine]	31 ± 3	103	21 ± 4	103	19 ± 2	104	at least 2 h	–	3.4	2–3 times	8.5	6.7	17.7	21	0.05	–	–	–	–	–	Times more potent than 5-MAPB at SERT release [3, 13]: 3.4 times; Effect on dialysate dopamine vs saline (post hoc test) ([7]; 0.3 mg/kg i.v.): failed to significantly increase dopamine levels; Increase of dialysate 5-HT ([4]; 20 min after 0.3 mg/kg i.v.): 5.7 fold; Dialysate 5-HT above baseline at the 120 min point ([4]; 120 min point, 60 min after 1.0 mg/kg i.v.): 11.3 fold; Ambulation above baseline at the 120 min point ([5]; 60 min after 1.0 mg/kg i.v.): 14.0 fold; Increase in dialysate dopamine [8]: 8 fold; Increase in dialysate 5-HT ([9]; oral 0.08 mmol/kg (~17 mg/kg), corpus striatum, male CD-1 mice): 23 fold; Time the rise in extracellular 5-HT was maintained post-injection ([9]; oral 0.08 mmol/kg, mice): up to 3 h; ED50 for increase of forward locomotion ([10]; i.p.): 3.27 mg/kg; Potency to stimulate activity, fold greater than that of MDMA ([10]; Gatch et al. 2019): at least 3 fold; ED50 to substitute for the MDMA stimulus cue ([11]; i.p.): 0.27 mg/kg; Substitution for the discriminative stimulus effects of MDMA [11]: fully substitutes
CNC(C)Cc1ccc2occc2c1 (stereo not shown) [5-MAPB]	–	–	–	–	–	–	–	–	–	–	–	–	–	–	–	103	at least 3 times	99	≥ 3.75	103	Times more potent than MDMA at SERT release [3, 13]: up to 2.5 times
CC(N)Cc1ccc2ccoc2c1 (stereo not shown) [6-APB, 1-(1-benzofuran-6-yl)propan-2-amine]	10 ± 1	101	14 ± 2	98	36 ± 5	100	at least 2 h	–	10	2–3 times	4.5	8.4	16	24	0.29	–	–	–	–	–	Increase of dialysate dopamine ([7]; 20 min after 0.3 mg/kg i.v.): 2.6 fold; Increase of dialysate dopamine ([7]; 40 min after 0.3 mg/kg i.v.): 3.3 fold; Effect on locomotion vs saline (post hoc analysis) ([5]; 0.3 mg/kg i.v.): failed to result in significant increases in locomotion
CNC(C)Cc1ccc2ccoc2c1 (stereo not shown) [6-MAPB]	–	–	–	–	–	–	–	–	–	–	–	–	–	–	–	106	at least 3 times	100	≥ 3.75	106	Times more potent than MDMA at SERT release [3, 13]: up to 2.5 times
